Lipid droplet = hepatic lipid droplet formation modulation. hit rate 0.4% among 240,000. AID 1656. AML12 mouse hepatocytes, oleate lipid droplets, BODIPY imaging. inhibition, % at 6.5 µM;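 active = lipid droplet intensity inhibited by at least 50%, with more than 500 cells counted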
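Assay system: AML12 mouse liver cells | Compound: 6.5 µM single-point dosing | Schedule: Overnight exposure | Technique: Fluorescence imaging, 20x objective, two fields per well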
TMEM16A act = mouse TMEM16A channel activation, primary screen; Q8BHY3; B-score at 10 µM; HEK293 TMEM16A/YFP-H148Q/I152L, iodide quench fluorescence; active compounds read low; hit rate 0.3% among 340,000;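 active = fluorescence-ratio B-score plate-corrected deviation score at least 3 library SD below zero, with starting fluorescence score within 5 deviations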;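 note: channel opened by trigger with iodide after compound preincubation; score built on the fluorescence ratio of max minus min over baseline; more negative score means more quench and so TMEM16A activation or potentiation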
Target sequence (Q8BHY3 whole entry, looked up): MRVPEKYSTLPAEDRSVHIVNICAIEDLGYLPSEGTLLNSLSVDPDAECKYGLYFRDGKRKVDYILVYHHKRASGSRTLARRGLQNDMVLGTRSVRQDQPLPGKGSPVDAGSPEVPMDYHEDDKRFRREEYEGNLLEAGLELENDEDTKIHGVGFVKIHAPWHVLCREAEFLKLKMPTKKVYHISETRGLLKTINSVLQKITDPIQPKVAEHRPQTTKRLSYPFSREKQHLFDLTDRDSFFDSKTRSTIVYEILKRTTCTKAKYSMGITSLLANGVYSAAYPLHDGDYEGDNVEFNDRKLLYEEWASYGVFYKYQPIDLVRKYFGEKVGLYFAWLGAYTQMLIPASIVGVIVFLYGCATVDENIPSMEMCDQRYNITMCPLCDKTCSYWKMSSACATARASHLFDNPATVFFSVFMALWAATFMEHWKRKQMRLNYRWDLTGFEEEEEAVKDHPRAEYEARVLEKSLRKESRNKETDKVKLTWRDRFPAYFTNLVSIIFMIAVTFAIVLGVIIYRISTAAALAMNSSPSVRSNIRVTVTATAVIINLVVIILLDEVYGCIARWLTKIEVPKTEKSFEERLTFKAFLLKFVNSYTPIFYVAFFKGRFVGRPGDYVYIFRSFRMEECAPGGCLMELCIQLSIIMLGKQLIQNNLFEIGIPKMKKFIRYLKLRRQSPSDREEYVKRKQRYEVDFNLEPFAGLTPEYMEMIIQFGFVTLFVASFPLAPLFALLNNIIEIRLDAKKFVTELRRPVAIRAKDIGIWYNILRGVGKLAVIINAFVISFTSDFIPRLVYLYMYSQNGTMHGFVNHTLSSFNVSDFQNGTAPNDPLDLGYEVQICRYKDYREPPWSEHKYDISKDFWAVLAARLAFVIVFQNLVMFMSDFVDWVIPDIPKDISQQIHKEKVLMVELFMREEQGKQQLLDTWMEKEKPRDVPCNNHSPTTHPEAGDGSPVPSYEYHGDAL
UPR CHOP act = apoptotic UPR (CHOP) activation. CHO-CHOP luciferase reporter, luminescence; percent of tunicamycin response over DMSO baseline. activation, % at 10 µM. hit rate 0.34% among 330,000. AID 449763;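 active = at 10 µM dose, activation of 40% or more, normalized to positive control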;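 note: 100% = tunicamycin at 10 µg/mL and 0% = DMSO alone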
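Test system: CHO CHOP reporter cells. Input: 500 CHO-CHOP cells per well. Medium: F12 with 10% FBS. Technique: luciferase luminescence. Measure: percent activation relative to tunicamycin control. Dosing: 10 µM compound, 0.5% DMSO. Timing: 16-18 h cell attachment, then 6 h compound exposure, 37 °C.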
CHOP inhibitor = blocks CHOP induction under ER stress. CHO-K1 CHOP-promoter luciferase, tunicamycin-induced, 15-18 h. inhibition, % at 10 µM. hit rate 3.8% among 220,000. AID 2732;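 active = compounds that reduced the stress-induced luciferase reporter signal by more than about 70% of percent inhibition, limit read from the data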;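 note: 0% = tunicamycin plus vehicle and 100% = wells without tunicamycin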
ANO1 block = inhibitors of mouse TMEM16A calcium-activated chloride channel. hit rate 1.2% among 310,000. normalized B-score (activity score, 25-100; higher = stronger inhibition) at 10 µM. HEK293 TMEM16A/YFP iodide influx fluorescence, ionomycin. AID 588511;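 active = ratio plate-corrected score three or more library SD toward inhibition, starting fluorescence score within five deviations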;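 note: score derived from kinetic fluorescence span divided by baseline fluorescence per well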
UPR XBP1 act = activators of adaptive arm of unfolded protein response (XBP1) | activation, % at 20 µM | AID 463104 | hit rate 0.33% among 330,000 | CHO-XBP1 luciferase reporter, IRE1-XBP1 UPR activation, luminescence; percent of tunicamycin response, DMSO as zero;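 active = versus positive control, 20 µM dose yields 30% or more activation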;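 note: 100% = tunicamycin at 10 µg/mL and 0% = DMSO only wells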
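Material: CHO-XBP1 cells stably carrying IRE1-XBP1-driven luciferase reporter | Medium: F12 with 10% serum | Compound dosing: 20 µM single concentration, DMSO 1% | Incubation: Overnight seeding at 37 °C, 6 h compound treatment at 37 °C | Detection: Steady-Glo luminescence read | Read-out basis: % activation of reporter signal versus tunicamycin and DMSO controls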
CHOP inh conf = confirmation of CHOP induction inhibitors. CHO-CHOP promoter luciferase reporter, tunicamycin-induced, luminescence. inhibition, % at 10 µM. shares compounds with CHOP inhibitor. hit rate 45% among 2,100. AID 504437;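 active = mean of three repeat readings of reporter signal inhibition above a set limit, cut at about 70% in these data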;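 note: 0% = tunicamycin plus vehicle and 100% = wells lacking tunicamycin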
Starred values were filed as active, the others as inactive; i = inactive; x = not tested or not shown. In the library only some 4.2% were active in any assay of this set; here they are far more common.

SMILES	Lipid droplet	TMEM16A act	UPR CHOP act	CHOP inhibitor	ANO1 block	UPR XBP1 act	CHOP inh conf
Cn1ncc2c(O/N=C(\N)c3ccc(C(C)(C)C)cc3)ncnc21	23.4	i	6.7	98.9*	i	8.6	85.4*
Nc1c(C(=O)N/N=C/c2ccc(F)cc2)oc2nc(-c3ccccc3)cc(-c3ccco3)c12	-2.3	i	13.2	100.6*	i	4.9	-1.9
CCc1ccc(/C=c2\s/c(=C\C(=O)C(C)(C)C)[nH]c2=O)cc1	49.7	i	-0.6	106.6*	i	0.3	80.1*
Cc1ccc(OCC(=O)Nc2oc(-c3ccccc3)c(-c3ccccc3)c2C#N)cc1	x	i	-0.8	x	i	-3.5	x
COC(C(=O)Nc1ccnn1C1CCN(Cc2ccccn2)CC1)c1ccccc1 (stereo not given)	-2.0	i	0.9	x	i	-3.2	x
CC(=NNC(=O)c1ccncc1)c1cccc(Cl)c1	x	i	x	x	x	x	x
c1cc2c3c(cccc3c1)NC1(CCCCCC1)N2	-18.3	i	5.2	107.1*	i	5.9	-4.1
CC(CCc1ccccc1)NC(=O)C(=O)c1c[nH]c2ccccc12 (stereo not given)	5.0	i	-2.4	x	i	-5.0	x
Cc1ccc(NC(=O)COc2ncnc3c(Cl)cc(Cl)cc23)cc1[N+](=O)[O-]	-10.2	i	-0.9	104.4*	i	0.1	4.3
COc1ccc(-n2cccc2/C=C2\C(=N)N3N=C(c4ccco4)SC3=NC2=O)cc1	-1.6	i	-1.5	102.4*	i	-0.6	1.5
Cc1nc2c(ccc3nc(NC(=O)c4ccc5c(c4)OCCO5)sc32)s1	x	i	3.2	99.8*	i	3.4	43.2
Cc1cccc(CNC(=O)c2cc(S(=O)(=O)N3CCOCC3)cn2C)c1	-2.0	i	3.1	x	i	-2.4	x
COc1ccc(-c2nc(N)ncc2-c2ccccc2)c(O)c1	-3.3	i	1.9	x	i	2.5	x
CN(C)S(=O)(=O)c1ccc(Cl)c(NC(=O)CN2CCCC2)c1	-11.5	i	-0.1	x	i	1.2	x
CC1CCc2c(sc3ncn(CCO)c(=O)c23)C1 (stereo not given)	-3.3	i	3.3	-9.8	i	2.1	x
O=C(NC(=S)Nc1ccc(NC(=O)c2ccccc2)cc1)c1ccc(F)cc1	-26.0	i	5.4	x	i	4.5	x
CCOc1ccc(N2C(=O)/C(=C\c3ccc(O)c(OC)c3)S(=O)(=O)C2c2cccc([N+](=O)[O-])c2)cc1 (stereo not given)	1.6	i	4.7	104.4*	i	4.0	79.9*
Nc1ccc2oc(-c3cc(Br)ccc3Cl)nc2c1	x	i	-4.5	96.9*	i	-2.9	73.6*
CCCc1ccc2oc(C(=O)N3CCN(C4CCS(=O)(=O)C4)CC3)c(C)c2c1 (stereo not given)	-52.9	i	5.6	x	i	-0.9	x
COc1ccc(CCNC(=O)Cc2ccc(OC)c(OC)c2)cc1OC	-5.1	i	9.6	12.6	i	1.0	x
Cc1cc2oc(=O)cc(CN3CCCCC3C)c2cc1Cl (stereo not given)	-9.9	i	-0.9	x	i	0.1	x
Nc1nonc1-c1nc2ccccc2n1Cc1ccc(F)cc1Cl	x	i	4.1	100.0*	i	5.6	-41.2
O=S(=O)(Nc1ccc(Cc2ccncc2)cc1)c1ccc(Cl)c(Cl)c1	x	i	-1.7	102.6*	i	0.3	53.9
COc1ccc(S(=O)(=O)N2CCCOC2CNC(=O)C(=O)NCCCN2CCOCC2)cc1 (stereo not given)	-3.5	i	0.3	x	i	-2.9	x
O=S(=O)(/N=C(/Nc1ccc(F)cc1F)c1ccccc1)c1ccccc1	-5.4	i	0.1	25.3	i	-0.1	x
SMILES	Lipid droplet	TMEM16A act	UPR CHOP act	CHOP inhibitor	ANO1 block	UPR XBP1 act	CHOP inh conf
Cc1ccc(/C=C/C(=O)NC(=S)Nc2ccccc2C(=O)NC2CCCCC2)cc1	x	i	-1.3	23.2	i	3.0	x
CCOC(=O)C1(Cc2ccc(OC)cc2)CCN(C(=O)C2=CCCC2)CC1	-2.5	i	1.1	102.5*	i	2.1	13.7
Cc1ccc(-n2nnnc2CCl)cc1	-8.2	i	x	108.3*	x	x	-50.0
Cc1ccc(/C=N/N2C(=S)SC(C)(C)C2N(O)C(=O)Nc2ccc([N+](=O)[O-])cc2)cc1 (stereo not given)	x	i	3.4	103.1*	i	5.8	78.1*
O=C(CSc1ncnc2[nH]ncc12)Nc1nc(-c2ccc(F)c(F)c2)cs1	4.9	i	0.9	98.6*	i	8.2	116.0*
CCSc1nc2ccccc2n1C(=O)/C=C\c1ccc(OC)c(OC)c1	x	i	1.7	110.3*	i	-2.2	111.4*
CCOC(=O)CNc1nc(Cl)nc(Nc2ccc(Cl)cc2)n1	19.8	i	0.0	25.0	i	-0.7	x
CN(c1ccccc1)C1CCCCC1NS(=O)(=O)c1ccc(Cl)cc1 (stereo not given)	-4.6	i	-1.1	96.2*	i	-2.3	26.6
CC(C)(C)c1ccc(OCC(=O)N/N=C/C2CC=CCC2)cc1 (stereo not given)	6.5	i	7.2	98.7*	i	-3.2	98.6*
CC(C)N1CCc2c(sc(NC(=O)c3ccc4ccccc4c3)c2C(N)=O)C1	-6.0	i	4.6	x	i	0.7	x
Cc1cc2cc(CN(Cc3ccco3)C(=O)C3CCCCC3)c(=O)[nH]c2cc1C	x	i	-1.2	105.4*	i	5.7	36.6
COC(=O)C1CCN(C(=O)CSc2nnc(-c3ccccc3)o2)CC1	x	i	18.5	x	i	1.7	x
O=S(=O)(c1ccccc1)c1nc(NCc2ccccc2)sc1Cl	-33.5	i	0.6	42.4	i	-1.7	x
CCC(c1nnnn1CCc1ccccc1)N(Cc1ccco1)Cc1cc2cc(C)cc(C)c2[nH]c1=O (stereo not given)	2.8	i	2.9	x	i	-3.9	x
Cc1ccc(Nc2nc(N)nc(CN3CCN(c4ccccc4)CC3)n2)cc1Cl	-10.7	i	0.3	102.5*	i	5.3	74.7*
Cc1ccc(-n2[nH]c(C)c(C=Nc3ccc4[nH]c(=O)[nH]c4c3)c2=O)cc1	-35.3	i	2.3	102.7*	i	-0.2	-3.7
O=C(OCn1ncc(Cl)c(Cl)c1=O)c1ccc(C(F)(F)F)cc1	x	i	36.2	104.2*	x	-5.8	116.4*
Cc1ccc(C(=O)Cc2cc3ccccc3oc2=O)c(C)c1	11.5	i	2.4	x	i	-2.8	x
O=C(Nc1ccccc1)Nc1cc(OCC(F)(F)F)cc(OCC(F)(F)F)c1	-7.7	i	x	106.7*	x	x	125.5*
CC(Nc1nc(-c2ccc(F)cc2)cs1)c1nc2cc(C(F)(F)F)ccc2n1CCOCCO (stereo not given)	x	i	-0.1	x	i	-1.4	x
